Measurements as given in ChEMBL document CHEMBL4321807, “Cyanine-Gemcitabine Conjugates as Targeted Theranostic Agents for Glioblastoma Tumor Cells” (J Med Chem, 2019).
pIC50: −log10 of the molar value. Calls of active or inactive are those of the source. The rule behind the calls is not given here.

Legend:
U-87 MG [1] = experiment: Antitumor activity against luciferase and RFP reporter expressing human U87 cells xenografted in Fox1nu mouse assessed as decrease in tumor size at 10 mg/kg, iv administered at day 4 and day 8 post inoculation and six injections weekly measured after 5 weeks by bioluminescence imaging analysis; type: functional, organism-based; conditions: U-87MG ATCC
U-87 MG [2] = experiment: Cytotoxicity against human U87 cells assessed as reduction in cell viability incubated for 72 hrs by AlamarBlue assay; type: functional, cell-based, U-87MG ATCC
U-87 MG [3] = experiment: Antitumor activity against luciferase and RFP reporter expressing human U87 cells xenografted in Fox1nu mouse assessed as decrease in tumor burden at 10 mg/kg, iv administered at day 4 and day 8 post inoculation and six injections weekly measured after 5 weeks by bioluminescence imaging analysis; type: functional, organism-based; conditions: U-87MG ATCC
[4] = Toxicity in […] mouse xenografted with luciferase and RFP reporter expressing human U87 cells assessed as effect on body weight at 10 mg/kg, iv administered at day 4 and day 8 post inoculation and six injections weekly measured after 5 weeks; type: organism-based; conditions: in vivo, 840 h
[5] = Drug localization in mitochondria of human U87 cells at 20 uM incubated for 45 mins by Mitotracker staining-based confocal fluorescence microscopy; type: ADME; conditions: u-87mg atcc, 0.75 h
How it was run: (§1)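 U87 cells seeded at 10 000/well in imaging chambers and left overnight. Exposed to 20 μM compound in FluoroBrite DMEM for 45 min at 37 °C, then washed with HBSS. Stained 15 min with LysoTracker (1:10 000) or MitoTracker (1:15 000), plus NucBlue nuclear stain. Imaged live by confocal microscopy at 60×, dye excited at 633 nm. Colocalization scored by Pearson's correlation coefficient.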

[6] = Drug localization in lysosome of human U87 cells at 20 uM incubated for 45 mins by Lysotracker staining-based confocal fluorescence microscopy; type: ADME; conditions: u-87mg atcc, 0.75 h; how it was run: as §1
[7] = Drug metabolism in mouse serum assessed as 2-((E)-2-((E)-2-((2-Carboxyethyl)thio)-3-(2-((E)-1-(5-carboxypentyl)-3,3-dimethylindolin-2-ylidene)ethylidene)cyclohex-1-en-1-yl)vinyl)-1-(5-carboxypentyl)-3,3-dimethyl-3H-indol-1-ium chloride formation at low temperature at 50 uM by HPLC analysis; type: ADME, cell-free
How it was run: (§2)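 Compound at 50 μM in commercial mouse serum at 37 °C. Followed by C4 HPLC with 780 nm absorbance; the metabolite was identified by MS and by coelution with a synthesized standard. Variant conditions: protease/phosphatase inhibitor cocktail premixed at 10% in serum, or incubation at low temperature.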

[8] = Drug uptake in kidney of Fox1nu mouse xenografted with luciferase and RFP reporter expressing human U87 cells at 10 mg/kg, iv measured after 2 hrs post drug administration by fluorescence imaging analysis; type: ADME, organism-based, U-87MG ATCC; conditions: in vivo
How it was run: (§3)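 Xenograft mice carried subcutaneous U87-RFP-LUC flank tumors. Each received 10 mg/kg by retro-orbital i.v. injection in vehicle (2% DMSO, 9% ethanol, 9% BSA in PBS). Whole-body NIR fluorescence (ex 745/em 840 nm, radiant efficiency) imaged on IVIS under isoflurane at set times after injection. For organ signal, tumor and organs were dissected and imaged ex vivo.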

[9] = Drug uptake in small intestine of Fox1nu mouse xenografted with luciferase and RFP reporter expressing human U87 cells assessed as decrease in drug residual at 10 mg/kg, iv measured after 2 hrs post drug administration by fluorescence imaging analysis; type: ADME, organism-based, U-87MG ATCC; conditions: in vivo; how it was run: as §3
[10] = Drug uptake in liver of Fox1nu mouse xenografted with luciferase and RFP reporter expressing human U87 cells at 10 mg/kg, iv measured after 2 days post drug administration by fluorescence imaging analysis; type: ADME, organism-based, U-87MG ATCC; conditions: in vivo, 48 h; how it was run: as §3
[11] = Drug uptake in liver of Fox1nu mouse xenografted with luciferase and RFP reporter expressing human U87 cells at 10 mg/kg, iv measured after 2 hrs post drug administration by fluorescence imaging analysis; type: ADME, organism-based, U-87MG ATCC; conditions: in vivo; how it was run: as §3
HEK293 = experiment: Cytotoxicity against human HEK293 cells assessed as reduction in cell viability at 0.0001 to 10 uM incubated for 72 hrs by AlamarBlue assay; type: cell-based; conditions: hek293, 72 h
How it was run: (§4)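 LN18 and LN229 cells in DMEM with 5% FBS; HEK293 in DMEM/F12 with 10% FBS. Seeded at 2500/well and left overnight. Compounds added in PFHM II to final 0.0001–10 μM for 72 h. Viability by AlamarBlue, fluorescence Ex/Em 560/590 nm.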

[12] = Drug uptake in Fox1nu mouse xenografted with luciferase and RFP reporter expressing human U87 cells assessed as decrease in drug residual at 10 mg/kg, iv measured at 144 hrs post drug administration by fluorescence imaging analysis relative to control; type: ADME, organism-based; conditions: in vivo; how it was run: as §3
LN-229 = experiment: Cytotoxicity against human LN229 cells assessed as reduction in cell viability at 0.0001 to 10 uM incubated for 72 hrs by AlamarBlue assay; type: functional, cell-based; how it was run: as §4
[13] = Drug uptake in lung of Fox1nu mouse xenografted with luciferase and RFP reporter expressing human U87 cells at 10 mg/kg, iv measured after 2 hrs post drug administration by fluorescence imaging analysis; type: ADME, organism-based, U-87MG ATCC; conditions: in vivo; how it was run: as §3
[14] = Drug metabolism in mouse serum assessed as 2-((E)-2-((E)-2-((2-Carboxyethyl)thio)-3-(2-((E)-1-(5-carboxypentyl)-3,3-dimethylindolin-2-ylidene)ethylidene)cyclohex-1-en-1-yl)vinyl)-1-(5-carboxypentyl)-3,3-dimethyl-3H-indol-1-ium chloride formation at 50 uM in presence of protease and phosphatase by HPLC analysis; type: ADME, cell-free; how it was run: as §2
[15] = Half life of compound in human U87 tumor homogenate at 50 uM measured upto 72 hrs by HPLC analysis; type: ADME, U-87MG ATCC
How it was run: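 Tumor homogenate prepared from U87 xenograft tissue in RIPA buffer (on ice), clarified by centrifugation and 0.2 μm filtration. Compound at 50 μM incubated at 37 °C for up to 72 h. Samples run on analytical C4 HPLC (5–90% MeCN gradient, 0.1% TFA) with 780 nm absorbance. Peak area normalized over time.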

[16] = Drug uptake in Fox1nu mouse xenografted with luciferase and RFP reporter expressing human U87 cells assessed as decrease in drug residual at 10 mg/kg, iv measured […] post drug administration by fluorescence imaging analysis relative to control; type: ADME, organism-based; conditions: in vivo, 48 h, in the assay text read “48 hrs” for “24 hrs”; how it was run: as §3
[17] = Drug uptake in large intestine of Fox1nu mouse xenografted with luciferase and RFP reporter expressing human U87 cells at 10 mg/kg, iv measured after 2 hrs post drug administration by fluorescence imaging analysis; type: ADME, organism-based, U-87MG ATCC; conditions: in vivo; how it was run: as §3
[18] = Time taken for drug metabolism in mouse serum at 50 uM by HPLC analysis; type: ADME, cell-free; how it was run: as §2
[19] = Drug uptake in Fox1nu mouse xenografted with luciferase and RFP reporter expressing human U87 cells assessed as increase in fluorescence signal in tumor at 10 mg/kg, iv measured after 30 mins post drug administration by fluorescence imaging analysis; type: ADME, organism-based; conditions: in vivo, 0.5 h; how it was run: as §3
[20] = Drug metabolism in mouse serum assessed as 2-((E)-2-((E)-2-((2-Carboxyethyl)thio)-3-(2-((E)-1-(5-carboxypentyl)-3,3-dimethylindolin-2-ylidene)ethylidene)cyclohex-1-en-1-yl)vinyl)-1-(5-carboxypentyl)-3,3-dimethyl-3H-indol-1-ium chloride formation at 50 uM by HPLC analysis; type: ADME, cell-free; how it was run: as §2
[21] = Drug uptake in Fox1nu mouse xenografted with luciferase and RFP reporter expressing human U87 cells assessed as increase in fluorescence signal in at retro-orbital vein at 10 mg/kg, iv measured after 30 mins post drug administration by fluorescence imaging analysis; type: ADME, organism-based; conditions: in vivo, 0.5 h; how it was run: as §3
[22] = Drug uptake in Fox1nu mouse xenografted with luciferase and RFP reporter expressing human U87 cells assessed as increase in fluorescence signal in liver at 10 mg/kg, iv measured after 30 mins post drug administration by fluorescence imaging analysis; type: ADME, organism-based; conditions: in vivo, 0.5 h; how it was run: as §3
[23] = Drug uptake in tumor of Fox1nu mouse xenografted with luciferase and RFP reporter expressing human U87 cells at 10 mg/kg, iv measured after 2 days post drug administration by fluorescence imaging analysis; type: ADME, organism-based, Neoplasm, U-87MG ATCC; conditions: in vivo, 48 h; how it was run: as §3
[24] = Drug uptake in kidney of Fox1nu mouse xenografted with luciferase and RFP reporter expressing human U87 cells at 10 mg/kg, iv measured after 2 days post drug administration by fluorescence imaging analysis; type: ADME, organism-based, U-87MG ATCC; conditions: in vivo, 48 h; how it was run: as §3
[25] = Drug uptake in tumor of Fox1nu mouse xenografted with luciferase and RFP reporter expressing human U87 cells at 10 mg/kg, iv measured after 2 hrs post drug administration by fluorescence imaging analysis; type: ADME, organism-based, Neoplasm, U-87MG ATCC; conditions: in vivo; how it was run: as §3
LN-18 = experiment: Cytotoxicity against human LN18 cells assessed as reduction in cell viability at 0.0001 to 10 uM incubated for 72 hrs by AlamarBlue assay; type: functional, cell-based; how it was run: as §4
[26] = Half life in mouse serum at 50 uM incubated for 360 mins by HPLC analysis; type: ADME, cell-free; how it was run: as §2
U-87 MG [27] = experiment: Cytotoxicity against human U87 cells assessed as reduction in cell viability at 0.001 to 10 uM incubated for 72 hrs by AlamarBlue assay; type: functional, cell-based; conditions: U-87MG ATCC
How it was run: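 U87 cells, grown in DMEM/F12 with 10% FBS, seeded at 5000/well and left overnight. Compounds added in protein-free hybridoma medium (PFHM II) to final 0.001–10 μM and incubated 72 h at 37 °C. Viability read by AlamarBlue, 2 h, fluorescence Ex/Em 560/590 nm. IC50 taken relative to the lowest concentration beyond which no further cell death occurs.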

Nc1ccn([C@@H]2O[C@H](CO)[C@@H](O)C2(F)F)c(=O)n1 [GEMCITABINE]
Activity (U-87 MG [1]): inactive
pIC50 (U-87 MG [2]): 8.09
Activity (U-87 MG [3]): Active
Activity [4]: Non-Toxic

CC1(C)C(/C=C/C2=C(Cl)C(=C/C=C3/N(CCCCCC(=O)O)c4ccccc4C3(C)C)/CCC2)=[N+](CCCCS(=O)(=O)O)c2ccccc21.[Cl-]
Drug uptake [5]: Active
Drug uptake [6]: Active

CCCN1/C(=C/C=C2\CCCC(/C=C/C3=[N+](CCC)c4ccccc4C3(C)C)=C2Cl)C(C)(C)c2ccccc21.[Cl-]
Drug uptake [5]: Active
pIC50 (U-87 MG [2]): 5.15
Drug uptake [6]: Active

CC1(C)C(/C=C/C2=C(Cl)C(=C/C=C3/N(CCCCS(=O)(=O)O)c4ccccc4C3(C)C)/CCC2)=[N+](CCCCS(=O)(=O)O)c2ccccc21.[Cl-]
Drug uptake [5]: Active
Drug uptake [6]: Active

O=C(CCS)Nc1ccn([C@@H]2O[C@H](CO)[C@@H](O)C2(F)F)c(=O)n1
pIC50 (U-87 MG [2]): 7.96

CC1(C)C(/C=C/C2=C(SCCC(=O)Nc3ccn([C@@H]4O[C@H](CO)[C@@H](O)C4(F)F)c(=O)n3)C(=C/C=C3/N(CCCCCC(=O)O)c4ccccc4C3(C)C)/CCC2)=[N+](CCCCCC(=O)O)c2ccccc21.[Cl-]
Drug uptake [5]: Active
Drug metabolism [7]: Metabolite_Notdetected
Drug uptake [8]: Active
Drug uptake [9]: Active
Drug uptake [10]: Active
Drug uptake [11]: Active
Activity (HEK293): Toxic
fold change (FC) [12]: 100
Activity (LN-229): Active
Drug uptake [13]: Active
Drug metabolism [14]: Metabolite_Notdetected
half-life at 50 µM [15]: 60 h
pIC50 (U-87 MG [2]): 7.68
fold change (FC) [16]: 10
Drug uptake [17]: Active
Time [18]: 3 h
Drug uptake [19]: Active
Drug metabolism [20]: Metabolite_Detected
Drug uptake [21]: Active
Drug uptake [22]: Active
Activity (U-87 MG [3]): Active
Activity [4]: Non-Toxic
Drug uptake [23]: Active
Drug uptake [24]: Active
Drug uptake [6]: Active
Drug uptake [25]: Active
Activity (LN-18): Active
half-life at 50 µM [26]: 1 h

CC1(C)C(/C=C/C2=C(SCCC(=O)Nc3ccn([C@H]4C[C@H](O)[C@@H](CO)O4)c(=O)n3)C(=C/C=C3/N(CCCCCC(=O)O)c4ccccc4C3(C)C)/CCC2)=[N+](CCCCCC(=O)O)c2ccccc21
Activity (U-87 MG [27]): Active
